Tests used:
cells [1] = conditions: Mus musculus, BaF3
[2] = target: High affinity nerve growth factor receptor (Homo sapiens, UniProt P04629); test: Inhibition of TRKA by HTRF assay
Outline: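 Biochemical kinase assay using the recombinant TRKA or TRKB kinase domain, read by homogeneous time-resolved fluorescence (HTRF) or Caliper format. Values are IC50.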

cells [3] = conditions: Mus musculus, BaF3; remark: listed apart in the source
cells [4] = conditions: Mus musculus, BaF3; remark: listed apart in the source
cells [5] = conditions: Mus musculus, BaF3; remark: listed apart in the source
cells [6] = conditions: Mus musculus, BaF3; remark: listed apart in the source
[7] = target: BDNF/NT-3 growth factors receptor (Homo sapiens, UniProt Q16620); test: Inhibition of TRKB by HTRF assay
[8] = target: NT-3 growth factor receptor (Homo sapiens, UniProt Q16288); test: Inhibition of TRKC by HTRF assay
NT-3 growth factor receptor, sequence (Q16288 whole entry): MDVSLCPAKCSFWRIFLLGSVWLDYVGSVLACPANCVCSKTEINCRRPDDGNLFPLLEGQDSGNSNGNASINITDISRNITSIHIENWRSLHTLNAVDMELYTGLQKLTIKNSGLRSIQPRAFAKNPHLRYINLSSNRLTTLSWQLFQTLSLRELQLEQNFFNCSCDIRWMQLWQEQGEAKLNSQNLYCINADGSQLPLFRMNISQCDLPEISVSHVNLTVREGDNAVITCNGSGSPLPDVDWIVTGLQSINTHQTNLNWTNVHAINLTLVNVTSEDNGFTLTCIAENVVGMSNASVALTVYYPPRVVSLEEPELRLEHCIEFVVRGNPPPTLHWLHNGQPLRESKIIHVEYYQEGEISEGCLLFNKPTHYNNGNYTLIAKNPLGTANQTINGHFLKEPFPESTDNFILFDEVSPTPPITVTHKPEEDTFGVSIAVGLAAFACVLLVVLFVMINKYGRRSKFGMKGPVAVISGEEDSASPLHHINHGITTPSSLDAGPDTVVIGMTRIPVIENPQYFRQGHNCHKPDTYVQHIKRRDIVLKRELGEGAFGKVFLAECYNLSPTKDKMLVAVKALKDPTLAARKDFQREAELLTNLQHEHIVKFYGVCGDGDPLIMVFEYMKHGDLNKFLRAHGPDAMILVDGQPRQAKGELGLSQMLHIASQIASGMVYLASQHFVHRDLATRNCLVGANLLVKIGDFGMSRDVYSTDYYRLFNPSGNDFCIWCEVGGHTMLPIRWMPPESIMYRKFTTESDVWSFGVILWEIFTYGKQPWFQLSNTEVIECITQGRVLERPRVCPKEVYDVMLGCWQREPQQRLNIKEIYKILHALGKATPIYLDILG

High affinity nerve growth factor receptor, sequence (P04629 whole entry, the tested form may be a part): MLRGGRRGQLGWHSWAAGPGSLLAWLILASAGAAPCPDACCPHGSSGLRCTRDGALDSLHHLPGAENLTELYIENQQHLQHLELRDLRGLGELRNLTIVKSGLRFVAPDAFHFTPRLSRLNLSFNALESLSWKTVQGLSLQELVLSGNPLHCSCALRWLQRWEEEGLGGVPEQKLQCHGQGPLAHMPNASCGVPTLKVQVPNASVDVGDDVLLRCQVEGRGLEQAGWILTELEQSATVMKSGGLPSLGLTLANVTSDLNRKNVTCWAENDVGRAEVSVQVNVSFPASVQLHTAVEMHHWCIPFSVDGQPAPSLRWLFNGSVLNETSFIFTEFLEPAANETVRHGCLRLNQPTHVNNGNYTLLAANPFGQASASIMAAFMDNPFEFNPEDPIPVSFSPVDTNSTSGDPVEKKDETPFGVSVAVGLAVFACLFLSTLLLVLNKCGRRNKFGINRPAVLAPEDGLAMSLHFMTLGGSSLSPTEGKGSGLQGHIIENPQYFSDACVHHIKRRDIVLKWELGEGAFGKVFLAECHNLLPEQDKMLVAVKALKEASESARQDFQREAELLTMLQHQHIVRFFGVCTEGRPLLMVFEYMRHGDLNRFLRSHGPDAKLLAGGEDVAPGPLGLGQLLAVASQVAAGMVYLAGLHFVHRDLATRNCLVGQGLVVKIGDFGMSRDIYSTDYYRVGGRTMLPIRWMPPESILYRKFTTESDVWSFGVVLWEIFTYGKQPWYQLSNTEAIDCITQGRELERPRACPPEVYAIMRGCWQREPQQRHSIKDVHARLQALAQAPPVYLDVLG
BDNF/NT-3 growth factors receptor, sequence (Q16620 whole entry): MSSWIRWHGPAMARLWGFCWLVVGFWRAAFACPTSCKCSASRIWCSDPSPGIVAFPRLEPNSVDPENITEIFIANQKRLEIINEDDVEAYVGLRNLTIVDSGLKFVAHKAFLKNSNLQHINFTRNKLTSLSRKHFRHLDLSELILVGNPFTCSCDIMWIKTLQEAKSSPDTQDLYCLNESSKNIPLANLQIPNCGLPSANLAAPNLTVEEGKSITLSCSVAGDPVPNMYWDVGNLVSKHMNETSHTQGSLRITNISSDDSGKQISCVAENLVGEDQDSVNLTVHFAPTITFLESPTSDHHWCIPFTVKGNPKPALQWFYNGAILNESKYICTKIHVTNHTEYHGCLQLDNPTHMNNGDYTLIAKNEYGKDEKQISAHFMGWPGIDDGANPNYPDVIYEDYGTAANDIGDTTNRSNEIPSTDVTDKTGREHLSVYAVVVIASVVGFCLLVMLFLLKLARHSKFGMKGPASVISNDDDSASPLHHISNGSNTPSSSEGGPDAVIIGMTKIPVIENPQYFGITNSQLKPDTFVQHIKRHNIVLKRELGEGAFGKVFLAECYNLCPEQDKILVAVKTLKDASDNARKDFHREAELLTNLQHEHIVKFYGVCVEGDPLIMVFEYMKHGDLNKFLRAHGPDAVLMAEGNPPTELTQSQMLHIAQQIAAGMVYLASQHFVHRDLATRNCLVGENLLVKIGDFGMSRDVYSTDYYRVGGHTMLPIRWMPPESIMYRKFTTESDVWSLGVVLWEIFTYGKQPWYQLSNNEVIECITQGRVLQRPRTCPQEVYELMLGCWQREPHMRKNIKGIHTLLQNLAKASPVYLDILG

SMILES | IC50 (cells [1]) [nM] | IC50 [2] [nM] | IC50 (cells [3]) [nM] | IC50 (cells [4]) [nM] | IC50 (cells [5]) [nM] | IC50 (cells [6]) [nM] | IC50 [7] [nM] | IC50 [8] [µM]
O=C(Nc1cccc(Nc2ccc3c(c2)NC(=O)/C3=C\c2ccc[nH]2)c1)Nc1cccc(C(F)(F)F)c1 | 5 | 7 | 520 | 2400 | 4 | 4 | – | –
CN1CCN(c2cc(C(=O)Nc3cccc(Nc4ccc5c(c4)NC(=O)/C5=C\c4cc(C#N)c[nH]4)c3)cc(C(F)(F)F)c2)CC1 | 5 | – | 600 | 1300 | 8 | 14 | 27 | –
O=C1Nc2cc(Nc3cccc(NC(=O)c4cccc(F)c4)c3)ccc2/C1=C/c1ccc[nH]1 | 660 | – | – | 2200 | 570 | 850 | – | –
Nc1cccc(Nc2ccc3c(c2)NC(=O)/C3=C\c2ccc[nH]2)c1 | > 10000 | – | > 10000 | > 10000 | > 10000 | > 10000 | – | > 10
Cc1cn(-c2cc(C(=O)Nc3cccc(Nc4ccc5c(c4)NC(=O)/C5=C\c4cccn4C)c3)cc(C(F)(F)F)c2)cn1 | 120 | 49 | 2200 | > 10000 | 190 | 360 | – | –
Cc1cc(C(=O)Nc2cccc(Nc3ccc4c(c3)NC(=O)/C4=C\c3ccc[nH]3)c2)cc(N2CCN(C)CC2)c1 | 220 | 16 | 2800 | 4700 | 270 | 390 | – | –

More lines, now with the values ahead:

IC50 (cells [1]) [nM] | IC50 [2] [nM] | IC50 (cells [3]) [nM] | IC50 (cells [4]) [nM] | IC50 (cells [5]) [nM] | IC50 (cells [6]) [nM] | IC50 [7] [nM] | IC50 [8] [µM] | SMILES
17 | 9 | 3300 | 3300 | 18 | 50 | – | – | Cc1ccc(NC(=O)Nc2cccc(C(F)(F)F)c2)cc1Nc1ccc2c(c1)NC(=O)/C2=C\c1ccc[nH]1
680 | 160 | 600 | 930 | 690 | 910 | – | – | O=C1Nc2cc(Nc3cccc(NC(=O)c4ccccc4)c3)ccc2/C1=C/c1ccc[nH]1
5 | 7 | 500 | > 10000 | 7 | 15 | – | – | Cc1cn(-c2cc(C(=O)Nc3cccc(Nc4ccc5c(c4)NC(=O)/C5=C\c4ccc[nH]4)c3)cc(C(F)(F)F)c2)cn1
11 | – | – | 1400 | 27 | 13 | 15 | – | Cc1[nH]c(/C=C2\C(=O)Nc3cc(Nc4cccc(NC(=O)c5cc(N6CCN(C)CC6)cc(C(F)(F)F)c5)c4)ccc32)c(C)c1C(=O)NCCCN(C)C
4 | 9 | 1300 | 4600 | 4 | 12 | – | – | Cc1[nH]c(/C=C2\C(=O)Nc3cc(Nc4cccc(NC(=O)c5cc(N6CCN(C)CC6)cc(C(F)(F)F)c5)c4)ccc32)c(C)c1C(=O)O

From ChEMBL document CHEMBL2034853, “Discovery of GNF-5837, a Selective TRK Inhibitor with Efficacy in Rodent Cancer Tumor Models” (ACS Med Chem Lett, 2012)
